Source: ChEMBL document CHEMBL1250442, “Inhibiting gene expression at transcription start sites in chromosomal DNA with antigene RNAs” (Nat Chem Biol, 2005)
Activity calls are given as the source filed them. The rule behind the calls is not given here.

Assays:
T47D [1] = test: Inhibition of PR-A gene expression in human T47D cells at 25 nM by syber green assay in presence of 10 nM estradiol; assay type: functional, cell-based
T47D [2] = test: Inhibition of PR-B gene expression in human T47D cells at 25 nM by syber green assay in presence of 10 nM estradiol; assay type: functional, cell-based
T47D [3] = test: Inhibition of PR-A mRNA gene expression in human T47D cells at 100 nM by syber green assay; assay type: functional
How it was run: (§1)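 T47D cells plated at 80,000/well without antibiotics two days before Oligofectamine transfection with agRNA duplex (25 or 100 nM final); medium changed at 24 h, harvest day 5 unless stated otherwise. TRIzol total RNA; PR mRNA by real-time PCR with SYBR Green: 50 °C 2 min, 95 °C 10 min, 40 cycles 95 °C 15 s/60 °C 1 min.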

T47D [4] = test: Inhibition of PR-B mRNA gene expression in human T47D cells at 100 nM by syber green assay; assay type: functional
How it was run: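 T47D cells in RPMI-1640 with 10% FBS, NEAA, insulin, 37 °C, 5% CO2. Plated two days before transfection without antibiotics. Oligofectamine-mediated duplex RNA transfection at 100 nM final, medium changed at 24 h, harvest five days post-transfection. Total RNA extracted with TRIzol. hPR mRNA quantified by SYBR Green qPCR: 50 °C 2 min, 95 °C 10 min, then 40 cycles of 95 °C 15 s / 60 °C 1 min.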

T47D [5] = test: Inhibition of androgen receptor expression in human T47D cells after 12 days at 100 nM by syber green assay; assay type: functional, cell-based
How it was run: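 AR expression in T47D cells, grown in RPMI-1640 with 10% FBS, NEAA and insulin. Plated antibiotic-free two days before Oligofectamine transfection with 100 nM duplex RNA; medium replaced after 24 h. TRIzol total RNA. SYBR Green real-time PCR: 50 °C 2 min, 95 °C 10 min, 40 cycles of 95 °C 15 s and 60 °C 1 min.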

T47D [6] = test: Inhibition of PR-A gene expression in human T47D cells at 25 nM by syber green assay; assay type: functional; how it was run: as §1
T47D [7] = test: Inhibition of PR-B gene expression in human T47D cells at 25 nM by syber green assay; assay type: functional; how it was run: as §1

| SMILES | inhibition (T47D [1]) | inhibition (T47D [2]) | inhibition at 0.1 µM (T47D [3]) [%] | inhibition at 0.1 µM (T47D [4]) [%] | inhibition (T47D [5]) | inhibition at 0.025 µM (T47D [6]) [%] | inhibition at 0.025 µM (T47D [7]) [%] |
| --- | --- | --- | --- | --- | --- | --- | --- |
| Cc1cn(CC(=O)N(CCNC(=O)CN(CCNC(=O)CN(CCNC(=O)CN(CCNC(=O)CN(CCNC(=O)CN(CCNC(=O)CN(CCNC(=O)CN(CCNC(=O)CN(CCNC(=O)CN(CCNC(=O)CN(CCNC(=O)CN(CCNC(=O)CN(CCNC(=O)CN(CCNC(=O)CN(CCNC(=O)CN(CCNC(=O)CN(CCNC(=O)CN(CCNC(=O)CN(CCNC(=O)CN(CCNC(=O)CN)C(=O)Cn2ccc(N)nc2=O)C(=O)Cn2cnc3c(N)ncnc32)C(=O)Cn2ccc(N)nc2=O)C(=O)Cn2ccc(N)nc2=O)C(=O)Cn2ccc(=O)[nH]c2=O)C(=O)Cn2ccc(N)nc2=O)C(=O)Cn2ccc(N)nc2=O)C(=O)Cn2ccc(N)nc2=O)C(=O)Cn2cnc3c(N)ncnc32)C(=O)Cn2cnc3c(=O)[nH]c(N)nc32)C(=O)Cn2ccc(N)nc2=O)C(=O)Cn2cnc3c(=O)[nH]c(N)nc32)C(=O)Cn2ccc(N)nc2=O)C(=O)Cn2ccc(N)nc2=O)C(=O)Cn2ccc(N)nc2=O)C(=O)Cn2ccc(N)nc2=O)C(=O)Cn2ccc(N)nc2=O)C(=O)Cn2ccc(=O)[nH]c2=O)C(=O)Cn2ccc(N)nc2=O)CC(=O)NCCN(CC(=O)NCC(=O)O)C(=O)Cn2cc(C)c(=O)[nH]c2=O)c(=O)[nH]c1=O | Active | Active | 100 | 100 | Active |  |  |
| Cc1cn(CC(=O)N(CCNC(=O)CN(CCNC(=O)CN(CCNC(=O)CN(CCNC(=O)CN(CCNC(=O)CN(CCNC(=O)CN(CCNC(=O)CN(CCNC(=O)CN(CCNC(=O)CN(CCNC(=O)CN(CCNC(=O)CN(CCNC(=O)CN(CCNC(=O)CN(CCNC(=O)CN(CCNC(=O)CN(CCNC(=O)CN(CCNC(=O)CN(CCNC(=O)CN(CCNC(=O)CN(CCNC(=O)CN)C(=O)Cn2cnc3c(=O)[nH]c(N)nc32)C(=O)Cn2ccc(N)nc2=O)C(=O)Cn2ccc(=O)[nH]c2=O)C(=O)Cn2ccc(N)nc2=O)C(=O)Cn2ccc(=O)[nH]c2=O)C(=O)Cn2ccc(N)nc2=O)C(=O)Cn2ccc(N)nc2=O)C(=O)Cn2cnc3c(N)ncnc32)C(=O)Cn2ccc(N)nc2=O)C(=O)Cn2ccc(N)nc2=O)C(=O)Cn2ccc(=O)[nH]c2=O)C(=O)Cn2ccc(N)nc2=O)C(=O)Cn2ccc(N)nc2=O)C(=O)Cn2ccc(N)nc2=O)C(=O)Cn2cnc3c(N)ncnc32)C(=O)Cn2cnc3c(=O)[nH]c(N)nc32)C(=O)Cn2ccc(N)nc2=O)C(=O)Cn2cnc3c(=O)[nH]c(N)nc32)C(=O)Cn2ccc(N)nc2=O)CC(=O)NCCN(CC(=O)NCC(=O)O)C(=O)Cn2cc(C)c(=O)[nH]c2=O)c(=O)[nH]c1=O | Active | Active | 92 | 92 | Active |  |  |
| Cc1cn(CC(=O)N(CCNC(=O)CN(CCNC(=O)CN(CCNC(=O)CN(CCNC(=O)CN(CCNC(=O)CN(CCNC(=O)CN(CCNC(=O)CN(CCNC(=O)CN(CCNC(=O)CN(CCNC(=O)CN(CCNC(=O)CN(CCNC(=O)CN(CCNC(=O)CN(CCNC(=O)CN(CCNC(=O)CN(CCNC(=O)CN(CCNC(=O)CN(CCNC(=O)CN(CCNC(=O)CN(CCNC(=O)CN)C(=O)Cn2cnc3c(=O)[nH]c(N)nc32)C(=O)Cn2ccc(=O)[nH]c2=O)C(=O)Cn2ccc(=O)[nH]c2=O)C(=O)Cn2cnc3c(N)ncnc32)C(=O)Cn2cnc3c(=O)[nH]c(N)nc32)C(=O)Cn2cnc3c(N)ncnc32)C(=O)Cn2cnc3c(N)ncnc32)C(=O)Cn2cnc3c(N)ncnc32)C(=O)Cn2cnc3c(=O)[nH]c(N)nc32)C(=O)Cn2ccc(N)nc2=O)C(=O)Cn2ccc(=O)[nH]c2=O)C(=O)Cn2cnc3c(=O)[nH]c(N)nc32)C(=O)Cn2ccc(=O)[nH]c2=O)C(=O)Cn2ccc(N)nc2=O)C(=O)Cn2ccc(=O)[nH]c2=O)C(=O)Cn2cnc3c(=O)[nH]c(N)nc32)C(=O)Cn2cnc3c(=O)[nH]c(N)nc32)C(=O)Cn2ccc(N)nc2=O)C(=O)Cn2ccc(N)nc2=O)CC(=O)NCCN(CC(=O)NCC(=O)O)C(=O)Cn2cc(C)c(=O)[nH]c2=O)c(=O)[nH]c1=O | Active | Active | < 20 | < 20 |  | < 20 | < 20 |
| Cc1cn(CC(=O)N(CCNC(=O)CN(CCNC(=O)CN(CCNC(=O)CN(CCNC(=O)CN(CCNC(=O)CN(CCNC(=O)CN(CCNC(=O)CN(CCNC(=O)CN(CCNC(=O)CN(CCNC(=O)CN(CCNC(=O)CN(CCNC(=O)CN(CCNC(=O)CN(CCNC(=O)CN(CCNC(=O)CN(CCNC(=O)CN(CCNC(=O)CN(CCNC(=O)CN(CCNC(=O)CN(CCNC(=O)CN)C(=O)Cn2cnc3c(N)ncnc32)C(=O)Cn2cnc3c(=O)[nH]c(N)nc32)C(=O)Cn2cnc3c(N)ncnc32)C(=O)Cn2cnc3c(=O)[nH]c(N)nc32)C(=O)Cn2cnc3c(=O)[nH]c(N)nc32)C(=O)Cn2cnc3c(N)ncnc32)C(=O)Cn2cnc3c(=O)[nH]c(N)nc32)C(=O)Cn2cnc3c(=O)[nH]c(N)nc32)C(=O)Cn2cnc3c(N)ncnc32)C(=O)Cn2cnc3c(=O)[nH]c(N)nc32)C(=O)Cn2cnc3c(=O)[nH]c(N)nc32)C(=O)Cn2ccc(N)nc2=O)C(=O)Cn2cnc3c(=O)[nH]c(N)nc32)C(=O)Cn2ccc(=O)[nH]c2=O)C(=O)Cn2ccc(=O)[nH]c2=O)C(=O)Cn2cnc3c(=O)[nH]c(N)nc32)C(=O)Cn2ccc(=O)[nH]c2=O)C(=O)Cn2ccc(=O)[nH]c2=O)C(=O)Cn2cnc3c(N)ncnc32)CC(=O)NCCN(CC(=O)NCC(=O)O)C(=O)Cn2cc(C)c(=O)[nH]c2=O)c(=O)[nH]c1=O | Active | Active | < 20 | < 20 |  | < 20 | < 20 |
| Cc1cn(CC(=O)N(CCNC(=O)CN(CCNC(=O)CN(CCNC(=O)CN(CCNC(=O)CN(CCNC(=O)CN(CCNC(=O)CN(CCNC(=O)CN(CCNC(=O)CN(CCNC(=O)CN(CCNC(=O)CN(CCNC(=O)CN(CCNC(=O)CN(CCNC(=O)CN(CCNC(=O)CN(CCNC(=O)CN(CCNC(=O)CN(CCNC(=O)CN(CCNC(=O)CN(CCNC(=O)CN(CCNC(=O)CN)C(=O)Cn2cnc3c(=O)[nH]c(N)nc32)C(=O)Cn2ccc(=O)[nH]c2=O)C(=O)Cn2ccc(=O)[nH]c2=O)C(=O)Cn2cnc3c(=O)[nH]c(N)nc32)C(=O)Cn2ccc(=O)[nH]c2=O)C(=O)Cn2ccc(=O)[nH]c2=O)C(=O)Cn2cnc3c(N)ncnc32)C(=O)Cn2cnc3c(=O)[nH]c(N)nc32)C(=O)Cn2cnc3c(N)ncnc32)C(=O)Cn2cnc3c(N)ncnc32)C(=O)Cn2cnc3c(N)ncnc32)C(=O)Cn2cnc3c(=O)[nH]c(N)nc32)C(=O)Cn2ccc(N)nc2=O)C(=O)Cn2ccc(=O)[nH]c2=O)C(=O)Cn2cnc3c(=O)[nH]c(N)nc32)C(=O)Cn2ccc(=O)[nH]c2=O)C(=O)Cn2ccc(N)nc2=O)C(=O)Cn2ccc(=O)[nH]c2=O)C(=O)Cn2cnc3c(=O)[nH]c(N)nc32)CC(=O)NCCN(CC(=O)NCC(=O)O)C(=O)Cn2cc(C)c(=O)[nH]c2=O)c(=O)[nH]c1=O | Active | Active | < 20 | < 20 |  | < 20 | < 20 |
| Cc1cn(CC(=O)N(CCNC(=O)CN(CCNC(=O)CN(CCNC(=O)CN(CCNC(=O)CN(CCNC(=O)CN(CCNC(=O)CN(CCNC(=O)CN(CCNC(=O)CN(CCNC(=O)CN(CCNC(=O)CN(CCNC(=O)CN(CCNC(=O)CN(CCNC(=O)CN(CCNC(=O)CN(CCNC(=O)CN(CCNC(=O)CN(CCNC(=O)CN(CCNC(=O)CN(CCNC(=O)CN(CCNC(=O)CN(CCNC(=O)CN)C(=O)Cn2ccc(N)nc2=O)C(=O)Cn2ccc(=O)[nH]c2=O)C(=O)Cn2cnc3c(=O)[nH]c(N)nc32)C(=O)Cn2cnc3c(=O)[nH]c(N)nc32)C(=O)Cn2ccc(N)nc2=O)C(=O)Cn2ccc(N)nc2=O)C(=O)Cn2cnc3c(N)ncnc32)C(=O)Cn2cnc3c(=O)[nH]c(N)nc32)C(=O)Cn2ccc(=O)[nH]c2=O)C(=O)Cn2ccc(N)nc2=O)C(=O)Cn2ccc(N)nc2=O)C(=O)Cn2cnc3c(N)ncnc32)C(=O)Cn2ccc(N)nc2=O)C(=O)Cn2cnc3c(N)ncnc32)C(=O)Cn2cnc3c(=O)[nH]c(N)nc32)C(=O)Cn2ccc(N)nc2=O)C(=O)Cn2ccc(=O)[nH]c2=O)C(=O)Cn2cnc3c(=O)[nH]c(N)nc32)C(=O)Cn2ccc(=O)[nH]c2=O)C(=O)Cn2cc(C)c(=O)[nH]c2=O)CC(=O)O)c(=O)[nH]c1=O | Active | Active | 26 | 71 |  | < 20 | < 20 |
